The source of these data is ChEMBL document CHEMBL3352121, “Modulation of Activity Profiles for Largazole-Based HDAC Inhibitors through Alteration of Prodrug Properties” (ACS Med Chem Lett, 2014).

Data set [1] has as its system HCT-116. In words: In vivo inhibition of HDAC in tumor of human HCT116 cells xenografted nu/nu mouse assessed as increase in histone hyperacetylation at 10 mg/kg, ip after 24 hrs by immunoblotting method. In kind it is functional, organism-based. Details: dose 10 mg/kg. The gist of the method:
(§1)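 Mice bearing HCT116 xenografts were dosed intraperitoneally at 10 or 50 mg/kg, or orally at 50 mg/kg. Tumors were excised at 4, 12 and 24 h. Histone hyperacetylation in the tumors was assessed by immunoblot, n = 2.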

Data set [2] addresses Histone deacetylase (Homo sapiens) (UniProt Q13547+O15379+Q9UBN7+Q92769+Q9UQL6+Q8WUI4+Q9BY41+Q96DB2+P56524+Q9UKV0+Q969S8). In words: Inhibition of HDAC in human HCT116 cells assessed as increase in histone H3 (Lys9/14) hyperacetylation at 320 pM to 10 uM after 8 to 24 hrs by immunoblotting method. In kind it is cell-based. The note with it: HCT-116. The procedure, abridged:
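HCT116 cells were treated across a dose range, then harvested at 8 and 24 h post-treatment. Cellular HDAC inhibition was read as histone H3 (Lys9/14) hyperacetylation by immunoblot.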

The test system of data set [3] is HCT-116. Briefly: In vivo inhibition of HDAC in tumor of human HCT116 cells xenografted nu/nu mouse assessed as increase in histone hyperacetylation at 50 mg/kg, po after 4 to 12 hrs by immunoblotting method. In kind it is functional, organism-based. Details: dose 50 mg/kg. The gist of the method: as §1
(Xenograft models place foreign cells or tissue in a host animal.)

Data set [4] has as its system HCT-116. Briefly: In vivo inhibition of HDAC in tumor of human HCT116 cells xenografted nu/nu mouse assessed as increase in histone hyperacetylation at 50 mg/kg, ip after 24 hrs by immunoblotting method. In kind it is functional, organism-based. Details: dose 50 mg/kg. The gist of the method:
as §1

Data set [5] can be described thus: Drug metabolism in tumor of human HCT116 cells xenografted nu/nu mouse assessed largazole thiol formation at 50 mg/kg, po by HPLC-MS method. The note with it: in vivo.
The subject of data set [6] is Serum. Briefly: Drug metabolism in mouse serum assessed as largazole thiol formation after 0.25 to 1440 mins by HPLC-MS method. In kind it is ADME, cell-free.
Data set [7] is described as follows: Drug metabolism in human HCT116 cells protein lysate solution assessed as largazole thiol formation at 25 ug/mL after 4 hrs by HPLC-MS method. In kind it is ADME, cell-based. The note with it: hct-116, 4 h.
Data set [8] in a line: Drug level in human HCT116 cells protein lysate solution treated with 25 ug/mL compound 6 assessed as compound formation after 4 hrs by HPLC-MS method. In kind it is ADME, cell-based. The note with it: hct-116, 4 h.
Data set [9] is described as follows: Drug level in human HCT116 cells protein lysate solution treated with 25 ug/mL compound 4 assessed as compound formation after 1 hr by HPLC-MS method. In kind it is ADME, cell-based. The note with it: hct-116, 1 h.
Data set [10] relates to Serum. In words: Drug metabolism in mouse serum treated with largazole assessed as compound formation after 0.25 to 1440 mins by HPLC-MS method. In kind it is ADME, cell-free.
Data set [11] is described as follows: Drug level in human HCT116 cells protein lysate solution treated with 25 ug/mL largazole assessed as compound formation after 30 mins by HPLC-MS method. The note with it: hct-116, 0.5 h. In kind it is ADME, cell-based.
Data set [12] can be described thus: Drug level in tumor of human HCT116 cells xenografted nu/nu mouse treated with 10 mg/kg, po largazole assessed as compound formation by HPLC-MS method. In kind it is ADME, organism-based, Neoplasm, HCT-116. The note with it: in vivo. More on the design: dose 10 mg/kg, route oral.
The target of a further data set is T1, Histone deacetylase 11 (Homo sapiens, UniProt Q96DB2).
T1 sequence (Q96DB2 whole entry): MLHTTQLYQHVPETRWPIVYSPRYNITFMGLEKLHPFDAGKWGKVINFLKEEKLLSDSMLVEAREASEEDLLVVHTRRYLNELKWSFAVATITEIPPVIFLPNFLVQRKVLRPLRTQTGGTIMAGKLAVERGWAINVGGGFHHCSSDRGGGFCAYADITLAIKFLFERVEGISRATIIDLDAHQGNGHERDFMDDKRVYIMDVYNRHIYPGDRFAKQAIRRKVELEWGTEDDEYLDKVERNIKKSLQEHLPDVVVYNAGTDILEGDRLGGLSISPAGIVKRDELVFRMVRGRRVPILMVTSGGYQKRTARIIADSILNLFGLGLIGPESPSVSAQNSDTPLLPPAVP
Briefly: Inhibition of HDAC11 (unknown origin) incubated for 3 hrs in presence of BSA and in absence of DTT by fluorescence assay.

Molecules are shown by their SMILES. pIC50: −log10 of the molar value. The source made the active and inactive calls. No cut-off for these calls is given here.

Consider `CC(C)[C@@H]1NC(=O)[C@]2(C)CSC(=N2)c2csc(n2)CNC(=O)C[C@@H](/C=C/CCSSC[C@H](NC(=O)OC(C)(C)C)C(=O)O)OC1=O`, for which the inhibition entry (in the data set on HCT-116 [1]; in [2]; in the data set with HCT-116 [4]) was “Active” throughout. In addition, in the data set on HCT-116 [3], the inhibition result was “inactive”. For the same compound, the Drug metabolism result in data set [5] is “metabolite_notdetected”; in the data set with Serum [6] it was “metabolite_notdetected”; in data set [7], “metabolite_detected”.

In the case of `CC(C)[C@@H]1NC(=O)[C@]2(C)CSC(=N2)c2csc(n2)CNC(=O)C[C@@H](/C=C/CCS)OC1=O` [LARGAZOLE THIOL], the Drug metabolism result (in data set [8]; in data set [9]; in the data set on Serum [10]; in [11]; in [12]) was “metabolite_detected” in each case. Also, at Histone deacetylase 11, the negative logarithm of the IC50 (pIC50) (usually −log10 of the IC50, conventionally taken in molar units) was 8.52.
